Measurements of several laboratories.
Cell line: HepG2
Read-out: cell growth or viability

Compound | assay | setting | IC50 [µM]
Fc1ccc2c(-c3nnc(Cc4ccccc4)s3)nn(Cc3ccc(Cl)cc3Cl)c2c1 |  | 48 h | 230
O=[N+]([O-])c1ccc(NC(=S)N/N=C/c2cccc3cc4ccccc4nc23)cc1 | MTT | 48 h | > 50
O=C1CS/C(=N\c2cc(C(F)(F)F)ccc2-c2nnc(N3C(=O)CS/C3=N\c3cccc(Cl)c3)s2)N1c1cccc(Cl)c1 | MTT |  | 58.1
CC/C(=C(\c1ccccc1)c1ccc(OCCN(C)C)cc1)c1ccccc1 |  |  | 17.4
CNC(=S)N/N=C/c1cccc2cc3ccccc3nc12 | MTT | 48 h | 42
CC(=O)O[C@@H]1[C@@H](OC(C)=O)[C@H](OC(C)=O)CO[C@H]1n1cc(Cn2c(C(=O)/C=C/c3ccc(F)cc3)nc3ccccc32)nn1 | LDH | 48 h | 1.67
O=C1CSC(=Nc2cc([N+](=O)[O-])ccc2[N+](=O)[O-])N1c1nnc(-c2ccc(C(F)(F)F)cc2N=C2SCC(=O)N2c2cc([N+](=O)[O-])ccc2[N+](=O)[O-])s1 | MTT |  | 80.2
N=C(CC(O)c1cc2c(F)cc(F)cc2c2cc(C(F)(F)F)ccc12)Nc1ccc(Br)cc1 (centres unmarked) | neutral red | 24 h | 9.7
COc1ccc(N(Cc2csc(-c3ccc(C)cc3)n2)C(=O)CCCCCC(=O)NO)cc1 | MTT | 72 h | 0.19
COc1cc([C@@H]2c3cc4c(cc3[C@@H](O[C@@H]3O[C@@H]5CO[C@@H](C)O[C@H]5[C@H](O)[C@H]3O)[C@H]3COC(=O)[C@H]23)OCO4)cc(OC)c1O | MTT |  | 44.5
COc1ccc(C[C@H](N)C(=O)N[C@H]2[C@@H](O)[C@H](n3cnc4c(N(C)C)ncnc43)O[C@@H]2CO)cc1 | resazurin | 72 h | 1.25
CSc1ccccc1-c1cc(C(N)=O)c2[nH]c3c(c2c1)CC(N)CC3 (centres unmarked) |  |  | 2.46
CC(=O)O[C@@H]1[C@@H](OC(C)=O)[C@H](OC(C)=O)CO[C@H]1n1cc(Cn2c(C(C)=O)nc3ccccc32)nn1 | LDH | 48 h | 1.65
O=C1CS/C(=N\c2cc(C(F)(F)F)ccc2-c2nnc(N3C(=O)CS/C3=N\c3ccc(F)cc3)s2)N1c1ccc(F)cc1 | MTT |  | 24.1
COc1ccc2c(-c3ncc(-c4ccccc4)o3)nn(Cc3ccccc3)c2c1 |  | 48 h | 89.7
COc1ccc(N(Cc2nc(-c3ccc(F)cc3)cs2)C(=O)CCCCCC(=O)NO)cc1 | MTT | 72 h | 0.97
O=C1CS/C(=N\c2cc(C(F)(F)F)ccc2-c2nnc(N3C(=O)CS/C3=N\c3ccc(F)c(O)c3)s2)N1c1ccc(F)c(O)c1 | MTT |  | 22.5
Clc1ccc(Cn2nc(-c3nc(-c4ccccc4)no3)c3ccccc32)c(Cl)c1 |  | 48 h | 59.9
COc1cccc2c1C(=O)c1c(O)c3c(c(O)c1C2=O)C[C@@](O)(C(=O)CO)C[C@@H]3O[C@H]1C[C@H](N)[C@H](O)[C@H](C)O1 |  | 96 h | 0.109
C#CCn1c(C2CC(c3ccc(F)cc3)=NN2C(C)=O)nc2ccccc21 (centres unmarked) | LDH | 48 h | 3.25
C/C(=C\C(=O)N[C@H](C(=O)N1CCC[C@H]1C(=O)N(c1ccccc1)c1ccc(I)cc1)C(C)(C)C)c1ccc(OP(=O)(O)O)cc1 | CCK-8 |  | 6.09

Compound | assay | setting | IC50 [µM]
C#CCOc1ccc2oc(-c3ccc(OC)cc3)c(C(=O)OCC)c2c1CN1CCCCC1 | resazurin |  | 34.5
COc1cc([C@@H]2c3cc4c(cc3[C@@H](O[C@@H]3O[C@@H]5CO[C@@H](C)O[C@H]5[C@H](O)[C@H]3O)[C@H]3COC(=O)[C@H]23)OCO4)cc(OC)c1O | MTT | 75 h | 45.9
CCOc1ccc(Nc2c3c(nc4ccccc24)CCC3)cc1 | resazurin | 72 h | 11.3
CC(C)(C)[C@H](NC(=O)/C=C/c1ccc(OP(=O)(O)O)cc1)C(=O)N1CCC[C@H]1C(=O)N(c1ccccc1)c1ccc(I)cc1 | CCK-8 |  | 2.23
CC(=O)c1nc2ccccc2n1Cc1cn([C@@H]2OC[C@@H](O)[C@H](O)[C@H]2O)nn1 | LDH | 48 h | 1.55
O=C1CSC(=Nc2cc(C(F)(F)F)ccc2-c2nnc(N3C(=O)CSC3=Nc3ccc([N+](=O)[O-])cc3)s2)N1c1ccc([N+](=O)[O-])cc1 | MTT |  | 73.1
FC(F)(F)c1ccc(-c2noc(-c3nn(Cc4ccc(Cl)cc4Cl)c4ccccc34)n2)cc1 |  | 48 h | 251
CN(C)C1CCc2[nH]c3c(C(N)=O)ccc(-c4ccccc4Cl)c3c2C1 (centres unmarked) |  |  | 0.26
CC(=O)OC[C@H]1O[C@@H](n2cc(Cn3c(C(C)=O)nc4ccccc43)nn2)[C@H](OC(C)=O)[C@@H](OC(C)=O)[C@H]1OC(C)=O | LDH | 48 h | 3.27
c1ccc(Cn2nc(-c3nc(-c4ccccc4)n[nH]3)c3ccccc32)cc1 |  | 48 h | 60.8
Nc1ncnc2c1ncn2CCN1C(=O)C(=O)c2cc(Cl)ccc21 | SRB |  | 5.62
COc1ccc(-c2oc3ccc(O)c(CN4CCCCC4)c3c2C(=O)NCc2cn(Cc3ccccc3)nn2)cc1 | resazurin | 18 h | 116
O=C(O)c1nn(Cc2ccc(Cl)cc2Cl)c2ccccc12 |  | 48 h | 74.7
O=C1CS/C(=N\c2ccc(F)cc2O)N1c1nnc(-c2ccc(C(F)(F)F)cc2/N=C2\SCC(=O)N2c2ccc(F)cc2O)s1 | MTT |  | 19.5
S=C(N/N=C/c1cccc2cc3ccccc3nc12)Nc1ccccc1 | MTT | 48 h | > 50
Fc1ccc2c(-c3nnc(Cc4ccccc4)s3)nn(Cc3ccccc3)c2c1 |  | 48 h | 29.1
Cc1cccc([N+](=O)[O-])c1N=C1SCC(=O)N1c1nnc(-c2ccc(C(F)(F)F)cc2N=C2SCC(=O)N2c2c(C)cccc2[N+](=O)[O-])s1 | MTT |  | 50.1
COc1ccc2c(-c3nc(-c4ccccc4)no3)nn(Cc3ccncc3)c2c1 |  | 48 h | 68.1
COc1ccc(NC(=S)N/N=C/c2cccc3cc4ccccc4nc23)cc1 | MTT | 48 h | > 50
COc1cccc2c1C(=O)c1c(O)c3c(c(O)c1C2=O)C[C@@](O)(C(=O)CO)C[C@@H]3O[C@H]1C[C@H](N)[C@H](O)[C@H](C)O1 | MTT |  | 31.2
